Laboratory results from ChEMBL document CHEMBL5143722, “Antimicrobial Peptides against Multidrug-Resistant Pseudomonas aeruginosa Biofilm from Cystic Fibrosis Patients” (J Med Chem, 2022).
The source made the active and inactive calls. The calls are words filed in the database; no cut-off is given here.

Legend:
Pseudomonas aeruginosa [1] = assay: Induction of biofilm degradation of Pseudomonas aeruginosa clinical isolate 40 at 50 uM incubated for 1 hr by crystal violet staining analysis relative to control; type: functional
In short: (§1)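 Bacteria at 1 × 10^6 CFU/mL in BM2 grown static at 37 °C for 24 h to form biofilm. Wells rinsed of unattached cells, then exposed for 1 h to serial peptide dilutions (1.56–50 μM). Washed, stained with 0.1% crystal violet, A590 read. Biomass given as % of untreated biofilm; no-bacteria wells as blanks. At least three biological repeats.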

Pseudomonas aeruginosa [2] = assay: Antibiofilm activity against Pseudomonas aeruginosa clinical isolate 24 assessed as inhibition of biofilm formation at sub-inhibitory concentration incubated for 24 hrs by crystal violet staining based microtiter plate method; type: functional, organism-based
In short: (§2)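 Washed overnight cultures in BM2 medium at 1 × 10^6 CFU/mL with 2-fold serial peptide dilutions in a U-bottom 96-well plate. Incubated 24 h at 37 °C without agitation. Unattached cells washed off, then 0.1% crystal violet stain read at 590 nm. No-bacteria blanks. Biomass expressed as % of untreated biofilm. At least three biological repeats.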

Pseudomonas aeruginosa [3] = assay: Antibiofilm activity against Pseudomonas aeruginosa clinical isolate 25 assessed as inhibition of biofilm formation at sub-inhibitory concentration incubated for 24 hrs by crystal violet staining based microtiter plate method; type: functional, organism-based; in short: as §2
Pseudomonas aeruginosa [4] = assay: Induction of biofilm degradation of Pseudomonas aeruginosa clinical isolate 24 incubated for 1 hr by crystal violet staining analysis relative to control; type: functional; conditions: dose 50.0 µM; in short: as §1
Pseudomonas aeruginosa [5] = assay: Induction of biofilm degradation of Pseudomonas aeruginosa clinical isolate 82 at 50 uM incubated for 1 hr by crystal violet staining analysis relative to control; type: functional; in short: as §1
Pseudomonas aeruginosa [6] = assay: Induction of biofilm degradation of Pseudomonas aeruginosa clinical isolate 25 at 50 uM incubated for 1 hr by crystal violet staining analysis relative to control; type: functional; in short: as §1
Pseudomonas aeruginosa [7] = assay: Antibiofilm activity against Pseudomonas aeruginosa clinical isolate 99 assessed as inhibition of biofilm formation at sub-inhibitory concentration incubated for 24 hrs by crystal violet staining based microtiter plate method; type: functional, organism-based; in short: as §2
Pseudomonas aeruginosa [8] = assay: Antibiofilm activity against Pseudomonas aeruginosa clinical isolate 46 in basal medium 2 at 12.5 to 100 uM incubated for 24 hrs by resazurin staining based microtiter plate method; type: functional, organism-based; conditions: dose 12.5-100 µM
Pseudomonas aeruginosa [9] = assay: Antibiofilm activity against Pseudomonas aeruginosa clinical isolate 24 in basal medium 2 at 12.5 to 100 uM incubated for 24 hrs by resazurin staining based microtiter plate method; type: functional, organism-based; conditions: dose 12.5-100 µM
Pseudomonas aeruginosa [10] = assay: Antibiofilm activity against Pseudomonas aeruginosa clinical isolate 72 assessed as inhibition of biofilm formation at sub-inhibitory concentration incubated for 24 hrs by crystal violet staining based microtiter plate method; type: functional, organism-based; in short: as §2
Pseudomonas aeruginosa [11] = assay: Inhibition of biofilm formation of Pseudomonas aeruginosa clinical isolate 82 derived from cystic fibrosis patient sputum at 0.09 to 3.12 uM by crystal violet based staining analysis; type: functional, organism-based; conditions: dose 0.09-3.12 µM
In short: (§3)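 CF patient sputum diluted 10-fold with BM2, bacteria added with serial peptide dilutions starting from the highest MIC per isolate. Inoculum suspension 1 × 10^6 CFU/mL. Incubated 24 h at 37 °C without agitation. Unattached cells washed away, then 0.1% crystal violet staining and A590. Biomass given as % of untreated, with no-bacteria blanks.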

Pseudomonas aeruginosa [12] = assay: Induction of biofilm degradation of Pseudomonas aeruginosa clinical isolate 53 at sub MIC concentration incubated for 1 hr by crystal violet staining analysis; type: functional; in short: as §1
Pseudomonas aeruginosa [13] = assay: Inhibition of biofilm formation of Pseudomonas aeruginosa clinical isolate 24 derived from cystic fibrosis patient sputum at 0.78 to 25 uM by crystal violet based staining analysis; type: functional, organism-based; conditions: dose 0.78-25 µM; in short: as §3
Pseudomonas aeruginosa [14] = assay: Induction of biofilm degradation of Pseudomonas aeruginosa clinical isolate 24 at sub MIC concentration incubated for 1 hr by crystal violet staining analysis; type: functional; in short: as §1
Pseudomonas aeruginosa [15] = assay: Induction of biofilm degradation of Pseudomonas aeruginosa clinical isolate 995 at 50 uM incubated for 1 hr by crystal violet staining analysis relative to control; type: functional; in short: as §1
Pseudomonas aeruginosa [16] = assay: Antibiofilm activity against Pseudomonas aeruginosa clinical isolate 82 in basal medium 2 at 12.5 to 100 uM incubated for 24 hrs by resazurin staining based microtiter plate method; type: functional, organism-based; conditions: dose 12.5-100 µM
Pseudomonas aeruginosa [17] = assay: Induction of biofilm degradation of Pseudomonas aeruginosa clinical isolate 72 at 50 uM incubated for 1 hr by crystal violet staining analysis relative to control; type: functional; in short: as §1
Pseudomonas aeruginosa [18] = assay: Induction of biofilm degradation of Pseudomonas aeruginosa clinical isolate 238 at 50 uM incubated for 1 hr by crystal violet staining analysis relative to control; type: functional; in short: as §1
Pseudomonas aeruginosa [19] = assay: Induction of biofilm degradation of Pseudomonas aeruginosa PAO1 at 50 uM incubated for 1 hr by crystal violet staining analysis relative to control; type: functional; in short: as §1
Pseudomonas aeruginosa [20] = assay: Induction of biofilm degradation of Pseudomonas aeruginosa clinical isolate 629 at 50 uM incubated for 1 hr by crystal violet staining analysis relative to control; type: functional; in short: as §1
Pseudomonas aeruginosa [21] = assay: Induction of biofilm degradation of Pseudomonas aeruginosa clinical isolate 40 at sub MIC concentration incubated for 1 hr by crystal violet staining analysis; type: functional; in short: as §1
Pseudomonas aeruginosa [22] = assay: Antibiofilm activity against Pseudomonas aeruginosa clinical isolate 46 assessed as inhibition of biofilm formation at sub-inhibitory concentration incubated for 24 hrs by crystal violet staining based microtiter plate method; type: functional, organism-based; in short: as §2
Pseudomonas aeruginosa [23] = assay: Induction of biofilm degradation of Pseudomonas aeruginosa clinical isolate 53 at 50 uM incubated for 1 hr by crystal violet staining analysis relative to control; type: functional; in short: as §1
Pseudomonas aeruginosa [24] = assay: Inhibition of biofilm formation of Pseudomonas aeruginosa PAO1 in patient derived CF-sputum at 0.09 to 3.12 uM by crystal violet based staining analysis; type: functional, organism-based; conditions: dose 0.09-3.12 µM; in short: as §3
Pseudomonas aeruginosa [25] = assay: Induction of biofilm degradation of Pseudomonas aeruginosa clinical isolate 71 at 50 uM incubated for 1 hr by crystal violet staining analysis relative to control; type: functional; in short: as §1
Pseudomonas aeruginosa [26] = assay: Antibiofilm activity against Pseudomonas aeruginosa clinical isolate 53 assessed as inhibition of biofilm formation at sub-inhibitory concentration incubated for 24 hrs by crystal violet staining based microtiter plate method; type: functional, organism-based; in short: as §2
Pseudomonas aeruginosa [27] = assay: Inhibition of biofilm formation of Pseudomonas aeruginosa clinical isolate 24 derived from cystic fibrosis patient sputum at 0.09 to 3.12 uM by crystal violet based staining analysis; type: functional, organism-based; conditions: dose 0.09-3.12 µM; in short: as §3
Pseudomonas aeruginosa [28] = assay: Induction of biofilm degradation of Pseudomonas aeruginosa clinical isolate 99 at 50 uM incubated for 1 hr by crystal violet staining analysis relative to control; type: functional; in short: as §1
Pseudomonas aeruginosa [29] = assay: Induction of biofilm degradation of Pseudomonas aeruginosa clinical isolate 59 at <12.5 uM incubated for 1 hr by crystal violet staining analysis; type: functional; in short: as §1
Pseudomonas aeruginosa [30] = assay: Induction of biofilm degradation of Pseudomonas aeruginosa clinical isolate 46 at 50 uM incubated for 1 hr by crystal violet staining analysis relative to control; type: functional; in short: as §1
Pseudomonas aeruginosa [31] = assay: Induction of biofilm degradation of Pseudomonas aeruginosa clinical isolate 172 at 50 uM incubated for 1 hr by crystal violet staining analysis relative to control; type: functional; in short: as §1
Pseudomonas aeruginosa [32] = assay: Induction of biofilm degradation of Pseudomonas aeruginosa clinical isolate 59 at 50 uM incubated for 1 hr by crystal violet staining analysis relative to control; type: functional
In short: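 Inoculum of 1 × 10^6 CFU/mL was grown 24 h at 37 °C without agitation to form biofilm. Wells were rinsed of unattached bacteria and exposed for 1 h to serial peptide dilutions (1.56–50 μM). They were then washed, stained with 0.1% crystal violet, and read at 590 nm with no-bacteria blanks. Biomass is given as % of untreated biofilm.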

Pseudomonas aeruginosa [33] = assay: Induction of biofilm degradation of Pseudomonas aeruginosa clinical isolate 52 at 50 uM incubated for 1 hr by crystal violet staining analysis relative to control; type: functional; in short: as §1
Pseudomonas aeruginosa [34] = assay: Antibiofilm activity against Pseudomonas aeruginosa clinical isolate 71 assessed as inhibition of biofilm formation at sub-inhibitory concentration incubated for 24 hrs by crystal violet staining based microtiter plate method; type: functional, organism-based; in short: as §2
Pseudomonas aeruginosa [35] = assay: Induction of biofilm degradation of Pseudomonas aeruginosa clinical isolate 29 at 50 uM incubated for 1 hr by crystal violet staining analysis relative to control; type: functional; in short: as §1
Pseudomonas aeruginosa [36] = assay: Antibiofilm activity against Pseudomonas aeruginosa PAO1 in basal medium 2 at 12.5 to 100 uM incubated for 24 hrs by resazurin staining based microtiter plate method; type: functional, organism-based; conditions: dose 12.5-100 µM
[37] = system: Pseudomonas aeruginosa PAO1; assay: Induction of biofilm degradation of Pseudomonas aeruginosa PAO1 in cystic fibrosis patient sputum at 10 uM incubated for 48 hr by resazurin staining based confocal microscopy analysis
Pseudomonas aeruginosa [38] = assay: Antibiofilm activity against Pseudomonas aeruginosa clinical isolate 629 assessed as inhibition of biofilm formation at sub-inhibitory concentration incubated for 24 hrs by crystal violet staining based microtiter plate method; type: functional, organism-based; in short: as §2
Pseudomonas aeruginosa [39] = assay: Induction of biofilm degradation of Pseudomonas aeruginosa clinical isolate 251 at 50 uM incubated for 1 hr by crystal violet staining analysis; type: functional; in short: as §1

## CC(C)C[C@H](NC(=O)[C@H](CC(C)C)NC(=O)[C@H](CC(C)C)NC(=O)[C@H](CC(C)C)NC(=O)[C@H](CCCCN)NC(=O)[C@H](CCCCN)NC(=O)[C@H](CCCCN)NC(=O)[C@H](CCCCN)NC(=O)[C@H](CCCCN)NC(=O)[C@H](CCCCN)NC(=O)[C@H](CC(C)C)NC(=O)[C@H](CC(C)C)NC(=O)[C@H](CC(C)C)NC(=O)[C@H](CC(C)C)NC(=O)[C@@H](N)CC(C)C)C(N)=O
Pseudomonas aeruginosa [1]
  Activity: 60%
Pseudomonas aeruginosa [2]
  inhibition: Active
Pseudomonas aeruginosa [3]
  inhibition: Active
Pseudomonas aeruginosa [4]
  Activity: 60%
Pseudomonas aeruginosa [5]
  Activity: 60%
Pseudomonas aeruginosa [6]
  Activity: 60%
Pseudomonas aeruginosa [7]
  inhibition: Active
Pseudomonas aeruginosa [8]
  Activity: Active
Pseudomonas aeruginosa [9]
  Activity: Active
Pseudomonas aeruginosa [10]
  inhibition: Active
Pseudomonas aeruginosa [11]
  inhibition: Active
Pseudomonas aeruginosa [12]
  Activity: Active
Pseudomonas aeruginosa [13]
  inhibition: Active
Pseudomonas aeruginosa [14]
  Activity: Active
Pseudomonas aeruginosa [15]
  Activity: 60%
Pseudomonas aeruginosa [16]
  Activity: Active
Pseudomonas aeruginosa [17]
  Activity: 60%
Pseudomonas aeruginosa [18]
  Activity: 60%
Pseudomonas aeruginosa [19]
  Activity: 60%
Pseudomonas aeruginosa [20]
  Activity: 60%
Pseudomonas aeruginosa [21]
  Activity: Active
Pseudomonas aeruginosa [22]
  inhibition: Active
Pseudomonas aeruginosa [23]
  Activity: 60%
Pseudomonas aeruginosa [24]
  inhibition: Active
Pseudomonas aeruginosa [25]
  Activity: 60%
Pseudomonas aeruginosa [26]
  inhibition: Active
Pseudomonas aeruginosa [27]
  inhibition: Active
Pseudomonas aeruginosa [28]
  Activity: 60%
Pseudomonas aeruginosa [29]
  Activity: Active
Pseudomonas aeruginosa [30]
  Activity: 60%
Pseudomonas aeruginosa [31]
  Activity: 60%
Pseudomonas aeruginosa [32]
  Activity: 40%
Pseudomonas aeruginosa [33]
  Activity: 60%
Pseudomonas aeruginosa [34]
  inhibition: Active
Pseudomonas aeruginosa [35]
  Activity: 60%
Pseudomonas aeruginosa [36]
  Activity: Active
[37]
  Activity: Active
Pseudomonas aeruginosa [38]
  inhibition: Active
Pseudomonas aeruginosa [39]
  Activity: 60%
